Screening results as filed in PubChem.
A selection: hits, their analogues and other compounds. The true share with any hit is near 1.7%.
CSN deneddyl inh – blocks human CSN-mediated cullin deneddylation; Q92905; Purified CSN, SCF-Nedd8-OG deneddylation, fluorescence polarization; inhibition, % at 12.5 µM; actives 0.38% (n = 360,000); AID 651999;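 active means pattern-corrected inhibition above about 35%, with an unprinted fluorescence ratio check between 0.5 and 1.5, limit read from the data, passing the limit was not always enough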;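 further: 0% = enzyme with substrate and 100% = substrate without enzyme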
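Assay system: Purified human Csn5 enzyme expressed in HEK293T cells | Amount: Enzyme 0.24 nM | Measured by: Fluorescence polarization readout | Medium: Tris/NaCl/DTT buffer, pH 7.5 | Compound dosing: One concentration, 12.5 µM, 0.25% DMSO | Times: 90 min incubation of compound, enzyme and substrate at room temperature | Control set: no-enzyme wells high, enzyme-with-substrate wells low | Read-out: % inhibition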
TbMetRS inhib – blocks T. brucei methionyl-tRNA synthetase activity | AID 624268 | purified T. brucei MetRS, ATP depletion, Kinase-Glo luminescence | actives 0.4% (n = 360,000) | inhibition, % at 11.9 µM;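 active means inhibition above a per-plate cutoff of the control wells' mean inhibition plus 3 SD, cut at about 5.5% in these data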;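 further: 0% = DMSO wells median and 100% = median of wells with control inhibitor compound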
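Material: parasite MetRS enzyme / Replication: singlicate, one well per compound / Signal: luminescence of leftover ATP / Schedule: 2 h aminoacylation at 25 °C after 15 min preincubation / Medium: HEPES-MgCl2-KCl buffer plus DTT, spermine, BSA, pyrophosphatase / Doses: 11.9 µM single point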
IDE act – boosts human insulin-degrading enzyme activity in HEK cells. FAbeta-B cleavage, fluorescence polarization; 0% vehicle, 100% cell-free pure enzyme wells. P14735. activation, % at 5.96 µM. actives 0.073% (n = 340,000). AID 493087;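 active means activation above the mean of all tested compounds plus 3 SD, set per screening campaign, cut at about 17% in these data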
Target sequence (P14735 whole entry, looked up): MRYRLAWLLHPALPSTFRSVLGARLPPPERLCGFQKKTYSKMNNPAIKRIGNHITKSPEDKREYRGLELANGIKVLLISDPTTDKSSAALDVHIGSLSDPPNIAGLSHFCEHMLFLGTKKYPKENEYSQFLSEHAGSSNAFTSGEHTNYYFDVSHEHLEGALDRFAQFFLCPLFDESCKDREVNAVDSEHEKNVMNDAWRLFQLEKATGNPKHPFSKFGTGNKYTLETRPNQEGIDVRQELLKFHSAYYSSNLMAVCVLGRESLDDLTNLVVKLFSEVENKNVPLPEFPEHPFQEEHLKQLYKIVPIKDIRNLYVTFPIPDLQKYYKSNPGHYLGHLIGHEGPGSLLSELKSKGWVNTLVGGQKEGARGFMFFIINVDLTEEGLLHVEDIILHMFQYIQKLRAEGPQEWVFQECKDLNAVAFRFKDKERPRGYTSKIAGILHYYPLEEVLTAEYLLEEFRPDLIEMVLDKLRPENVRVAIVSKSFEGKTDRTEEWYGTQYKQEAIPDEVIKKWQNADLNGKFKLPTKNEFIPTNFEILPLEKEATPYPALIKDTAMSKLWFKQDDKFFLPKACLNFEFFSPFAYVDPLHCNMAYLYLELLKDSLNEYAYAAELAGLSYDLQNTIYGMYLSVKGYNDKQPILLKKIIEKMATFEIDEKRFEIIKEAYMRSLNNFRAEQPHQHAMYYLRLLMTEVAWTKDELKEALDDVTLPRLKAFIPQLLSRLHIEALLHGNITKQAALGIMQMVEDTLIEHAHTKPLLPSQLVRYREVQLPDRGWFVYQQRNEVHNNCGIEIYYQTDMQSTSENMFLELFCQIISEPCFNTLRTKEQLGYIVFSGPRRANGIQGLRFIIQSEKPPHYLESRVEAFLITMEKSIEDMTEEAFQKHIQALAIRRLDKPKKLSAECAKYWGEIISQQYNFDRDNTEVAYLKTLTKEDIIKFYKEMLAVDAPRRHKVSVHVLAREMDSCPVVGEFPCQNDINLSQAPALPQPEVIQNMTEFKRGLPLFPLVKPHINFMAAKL
IDE cell inh – inhibitors of human insulin-degrading enzyme in cells; P14735; HEK cells, FAbetaB cleavage, fluorescence polarization; inhibition, % at 5.59 µM; actives 0.41% (n = 320,000);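 active means percent inhibition above the average of all tested compounds plus 3 SD, set per screening campaign, cut at about 16% in these data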;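 further: IDE supplied by intact live HEK cells; FP after avidin binding of uncleaved biotin substrate so inhibition keeps polarization high; 0% = DMSO wells and 100% = 60 µM reference IDE inhibitor Ii1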
HNF4A DNA FP – change in binding of human HNF4 alpha to DNA; P41235; actives 0.3% (n = 360,000); activity change, % at 10 µM; HNF4a-FITC DNA binding, fluorescence polarization, 1 h; in the data active means activity change above about 30%, passing the limit was not always enough
TPT1 inhibitor – inhibitors of Candida albicans tRNA 2'-phosphotransferase TPT1 | AID 1962 | recombinant caTPT1, FP RNA substrate dephosphorylation | actives 0.81% (n = 300,000) | inhibition, % at 5 µM;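 active means inhibition above the mean of all tested compounds plus 3 SD, set per screening campaign, cut at about 24% in these data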;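 further: plate controls were DMSO alone for no effect and ferristatin control at 100 nM for full effect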
TPT1 inh confirm – TPT1 (C. albicans) inhibition, confirmation | shares compounds with TPT1 inhibitor | actives 74% (n = 2,400) | recombinant caTPT1, fluorescence polarization, RNase T1 coupled | AID 2149 | inhibition, % at 5 µM;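 active means inhibition above the primary screen limit, the mean inhibition of all tested compounds plus 3 SD, cut at about 25% in these data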
RNase T1 inh – RNase T1 inhibition in TPT1 counter-screen; shares compounds with TPT1 inhibitor; RNase T1 cleavage, fluorescence polarization, 1536-well; inhibition, % at 5 µM; actives 83% (n = 2,400); AID 2153;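 active means inhibition above the solvent-only control well mean plus 3 SD, limit set per screening run, cut at about 23% in these data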;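 further: plate controls were DMSO wells with enzyme for no effect and wells without RNase T1 for full effect; inhibitors block cleavage so intact labeled substrate keeps polarization high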
* = called active by the depositor; x = not tested or not shown.

SMILES	CSN deneddyl inh	TbMetRS inhib	IDE act	IDE cell inh	HNF4A DNA FP	TPT1 inhibitor	TPT1 inh confirm	RNase T1 inh
CCN=c1scc(-c2ccc3c(c2)NC(=O)CO3)n1N=C1CCCC1	7	0	7	6	23	43*	39*	50*
O=CN1CCN(C(=O)Cc2ccc(Cl)cc2)CC1	-3	0	x	x	0	x	x	x
CS(=O)(=O)N1CCN(c2ccccc2NC(=O)c2cc3ccccc3o2)CC1	2	0	0	4	1	5	x	x
CN1CCc2nc(NC(=O)c3cccc(S(=O)(=O)N4CCc5ccccc54)c3)sc2C1	41*	0	5	0	50*	49*	21	29*
Cc1cc2ncc(C(N)=O)cn2n1	-8	-1	4	3	4	83*	7	11
CC(C)(C)NC(=O)C(c1ccco1)N(Cc1ccc2c(c1)OCO2)C(=O)c1snc(C(N)=O)c1N (stereo not given)	0	0	2	-1	-2	2	x	x
COC(=O)c1ccc(OCCN2CCCCCC2)cc1	-9	0	0	3	1	2	x	x
COc1ccc(NC(=O)CC2C(=O)N(c3ccc(OC)cc3)C(=S)N2NC(=O)c2cccc(F)c2)cc1 (stereo not given)	-5	1	1	-2	5	7	x	x
O=C(N/C=C/c1ccco1)OCc1ccccc1	3	0	1	2	14	31*	19	31*
N#CC1=C(N)SC(N)=C(C#N)C1c1ccc([N+](=O)[O-])cc1	26	0	-4	1	20	40*	7	9
CC(C)Cn1c(N)c(C(=O)COC(=O)[C@@H]2CCCN2C(=O)c2cccs2)c(=O)n(C)c1=O	1	0	8	2	7	-5	x	x
N#CCCN(CCN1CCCC1)S(=O)(=O)c1ccc(-c2ccc([N+](=O)[O-])cc2)cc1	-8	0	3	2	-2	2	x	x
O=C1CC(=O)N(CCc2ccccc2)C(=O)N1CCc1ccccc1	0	0	0	4	4	40*	5	9
COc1ccc2sc3cccc(NCCN(C)C)c3c(=O)c2c1	4	0	x	x	19	x	x	x
Oc1c(C=Nc2cccc3cccnc23)sc2ccccc12	x	x	x	49*	x	172*	152*	138*
CCCN(CCO)C1CCN(CCc2ccccc2)CC1	2	0	4	9	3	-4	x	x
COc1ccc2[nH]c3nc(SCC(=O)Nc4cccc(NC(C)=O)c4)nnc3c2c1	3	4	8	6	2	1	x	x
N#Cc1cc(NC(=O)c2ccc(F)cc2)c(=O)n2c1[nH]c1ccccc12	x	x	x	-4	x	28*	30*	38*
O=C(NCc1nc2ccccc2[nH]1)C1=C[C@H](C2CC2)C[C@H](OCCCCO)O1	0	0	3	5	0	1	x	x
CCOC(=O)C1=C(O)/C(=C/c2ccc(CNC(=O)C(=O)Nc3ccc(C)cc3)o2)N=C1C	28	0	-4	4	1	5	x	x
N#Cc1c(-c2ccco2)cc(-c2ccccn2)nc1N	25	-1	2	11	2	28*	15	18
N#C/C(=C\C=C\c1ccccc1)c1nc(-c2ccc3c(c2)OCO3)cs1	3	0	1	0	-19	37*	36*	47*
O=C1c2ccccc2S(=O)(=O)c2cc(N3CCC(C(=O)N4CCCCC4)CC3)ccc21	x	x	x	15	x	58*	78*	88*
CC1(C)CC(NNCCC#N)=CC(=[N+]2CCCC2)C1	-6	0	-6	3	5	49*	54*	69*
COc1ccccc1N1CCN(C(=O)c2ccc3c(c2)NC(=O)C(CSCc2ccccc2C)N3)CC1 (stereo not given)	x	x	x	0	x	75*	15	26*
SMILES	CSN deneddyl inh	TbMetRS inhib	IDE act	IDE cell inh	HNF4A DNA FP	TPT1 inhibitor	TPT1 inh confirm	RNase T1 inh
CN1CCc2c(sc(NC(=O)c3ccc(S(=O)(=O)N4CCc5ccccc54)cc3)c2C(N)=O)C1	x	x	x	8	x	34*	51*	63*
COc1ccc(CCNC(=O)Cn2nnc(C(=O)Nc3cccc(C)c3C)c2N)cc1OC	-2	0	7	0	-2	-5	x	x
Cc1nc(S/C(=C/c2ccc(-c3cccc(Cl)c3)o2)C(=O)O)n[nH]1	-6	0	4	-4	26	25*	35*	48*
CC(=O)n1ccnc1	-3	-1	7	4	7	1	x	x
CC(=O)Nc1cccc(-c2cc(NC=O)c3ncc(-c4ccc(C(C)=O)cc4)n3c2)c1	7	0	x	x	9	x	x	x
CN(C)c1ccc(/C=N/N=C2/NC(=O)/C(=C/c3ccc([N+](=O)[O-])cc3)S2)cc1	1	0	-1	-2	5	44*	49*	63*
COc1ccc(-c2ccc(C(=O)NCc3ccc(N(C)C)cc3)c3occc23)c(C)c1	-3	0	x	x	10	x	x	x
COC(=O)[C@@]12C[C@@H](CC(=O)N3CCCC3)C(=O)N(Cc3ccco3)C1=CCC(C)(C)C2	0	-1	x	x	0	x	x	x
O=C(O)CSc1ncnc2scc(-c3ccc(Br)cc3)c12	3	0	-6	-2	2	35*	46*	55*
CC1=Nc2ccccc2/C1=C\c1nc(-c2ccc(C(F)(F)F)cc2)oc1O	-71	0	-10	4	-53	156*	152*	142*
Oc1oc(-c2ccccc2)nc1C=Nc1ccccc1	1	1	3	-1	2	3	x	x
CCOC(=O)c1c(CSC(=N)N)n(C)c2cc(Br)c(OC(C)=O)cc12	3	0	1	-5	-1	-4	x	x
CCCS(=O)(=O)NC(=O)C1(C)CCN(C(=O)c2cc(C)nn2C(C)(C)C)C1 (stereo not given)	-4	0	x	x	3	x	x	x
CCOc1cc(/C=C2/C(=O)ON=C2C)cc(Br)c1O	9	-1	-3	0	3	40*	111*	122*
Cc1sc2nc(COC(=O)c3ccc(N4CCCC4)c([N+](=O)[O-])c3)[nH]c(=O)c2c1C	9	1	6	3	28	69*	69*	78*
CCc1ccc(/C(C)=N\Nc2ccc([N+](=O)[O-])cc2)cc1	15	-1	-2	1	25	81*	56*	71*
CC(C)C[C@H]1CNC(=S)N1C[C@H]1CCCN1C[C@H](CC(C)C)N1C[C@H](CC(C)C)N(CCc2ccccc2)C1=S	4	0	x	x	1	x	x	x
